# Data published in ChEMBL document CHEMBL1156169, “Discovery of triarylethanolamine inhibitors of the Kv1.5 potassium channel” (Bioorg Med Chem Lett, 2010).
# Columns and labels:
# [1] = Aqueous solubility at pH 7.4; format: physicochemical
# Summary of the method: (§1)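 Solubility measured in buffered aqueous solution at the pH stated for each line and expressed as mg/mL. Solid samples were checked by microscopy under plain polarized light and were crystalline; the specific crystal form was not determined.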
# [2] = Aqueous solubility at pH 5.2; format: physicochemical; summary of the method: as §1
# [3] = Clearance in rat; format: ADME, organism-based; conditions: in vivo
# [4] = Volume of distribution in rat; format: ADME, organism-based; conditions: in vivo
# [5] = Half life in rat; format: ADME, organism-based; conditions: in vivo
# [6] = Plasma concentration in rat at 0.01 mg/kg/min, iv after 20 mins; format: ADME, organism-based; design: route intravenous
# [7] = Plasma concentration in rat at 0.03 mg/kg/min, iv after 20 mins; format: ADME, organism-based; design: route intravenous
# [8] = Plasma concentration in rat at 0.06 mg/kg/min, iv after 20 mins; format: ADME, organism-based; design: route intravenous
# [9] = Plasma concentration in rat at 0.2 mg/kg/min, iv after 20 mins; format: ADME, organism-based; design: route intravenous
# [10] = Plasma concentration in rat at 0.6 mg/kg/min, iv after 20 mins; format: ADME, organism-based; design: route intravenous
# [11] = Drug level in rat plasma at 435 ug/kg/min, iv after 1 hr; format: ADME, organism-based; conditions: 0.435 mg/kg
# [12] = Drug level in rat brain at 435 ug/kg/min, iv after 1 hr; format: ADME, organism-based; conditions: 0.435 mg/kg, read-out: Drug uptake
# [13] = in vivo; conditions: rat, brain/plasma, iv, 0.435 mg/kg
# [14] = Aqueous solubility at pH 7.2; format: physicochemical; summary of the method: as §1
solubility [1] [µg/mL],solubility [2] [µg/mL],clearance [3] [mL/min/kg],Vd [4] [L/kg],half-life [5] [h],concentration at 20 min [6] [µM],concentration at 20 min [7] [µM],concentration at 20 min [8] [µM],concentration at 20 min [9] [µM],concentration at 20 min [10] [µM],concentration at 1 h [11] [µM],concentration at 1 h [12] [µM],Kp at 1 h [13],solubility [14] [µg/mL],SMILES
110,1400,59,3.4,1.1,0.185,0.651,1.78,4.9,9.62,23.4,13.7,0.58,,OC(c1cccnc1)(c1cccnc1)C(c1ccccc1)N1CCCC1 (stereo not given)
,,,,,,,,,,,,,43,OC(c1cccnc1)(c1cccnc1)C(c1ccccc1)N1CCOCC1 (stereo not given)
5.4,,,,,,,,,,,,,,OC(c1cccnc1)(c1cccnc1)C(c1ccccc1)N1CCCCC1 (stereo not given)
